The record followed here is ChEMBL document CHEMBL1142736, “Synthesis of novel diarylpyrimidine analogues and their antiviral activity against human immunodeficiency virus type 1” (J Med Chem, 2005).

Molecules are shown by their SMILES. pEC50: −log10 of the molar value.

The test system of series [1] is Human immunodeficiency virus 1. Kind of series: Ratio of CC50 and EC50 against wild type human immunodeficiency virus type 1 LAI strain. It is filed as functional.
Series [2] concerns Human immunodeficiency virus 1. Description: Effective concentration against human immunodeficiency virus type 1 mutated at 227L+106A. Format: functional, organism-based.
Series [3] relates to Human immunodeficiency virus 1. Kind of series: Effective concentration against human immunodeficiency virus type 1 mutated at 227C. Format: functional, organism-based.
Series [4] relates to Human immunodeficiency virus 1. Description: Effective concentration against human immunodeficiency virus type 1 mutated at 181C. Format: functional, organism-based.
Series [5] concerns Human immunodeficiency virus 1. Kind of series: Effective concentration against human immunodeficiency virus type 1 mutated at 103N. It is filed as functional, organism-based.
Series [6] is described as follows: Cytotoxic concentration against wild type human immunodeficiency virus type 1 […] strain. To be noted: Human immunodeficiency virus 1. In short, it runs like this:
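MT-4 cells, 30,000 cells/well, were mock-infected (virus at 200-250 CCID50/well for the infected wells) and exposed to a range of compound concentrations. Plates were held at 37 °C with 5% CO2.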

Series [7] deals with Human immunodeficiency virus 1. Kind of series: Effective concentration for the inhibition of wild type human immunodeficiency virus type 1 LAI strain. Format: functional, organism-based.
In series [8] the test system is Human immunodeficiency virus 1. Kind of series: Effective concentration against human immunodeficiency virus type 1 mutated at 100I. It is filed as functional, organism-based.
Series [9] has as its system Human immunodeficiency virus 1. Description: Effective concentration against human immunodeficiency virus type 1 mutated at 188L. Format: functional, organism-based.
Series [10] relates to Human immunodeficiency virus 1. Kind of series: Effective concentration against human immunodeficiency virus type 1 mutated at 100I+103N. Format: functional, organism-based.
The subject of series [11] is Human immunodeficiency virus 1. Description: Effective concentration against human immunodeficiency virus type 1 mutated at 103N+181C. It is filed as functional, organism-based.
In series [12] the test system is Human immunodeficiency virus 1. Kind of series: Effective concentration against human immunodeficiency virus type 1 mutated at 103N+181C; ND:Not determined. It is filed as functional, organism-based.

In general, pEC50 refers to the negative decadic logarithm of the EC50, by convention in mol/L. Low readings indicate a high EC50, high ones a low EC50. Usually CC50 stands for the concentration that lowers cell viability or growth by half. Read a high CC50 as better tolerance by the cells. As for `Cc1cc(/C=C(/C#N)CC#N)cc(C)c1Nc1ccnc(Nc2ccc(C#N)cc2)n1`, the Selectivity index in series [1] is listed as 5012. Further, the negative-log EC50 (pEC50) in series [2] was 7.60; in series [3] it was 7.90; in series [4], 8.20; in series [5], 8.20; in [7], 9.40; in series [8], 7.50. Besides, the pEC50 in series [9] is 7.50. The compound also returned a CC50 in series [6] of 2 µM.
Take `Cc1cc(/C=C\C#N)cc(C)c1Nc1ccnc(Nc2ccc(C#N)cc2)n1`: the pEC50 in series [2] is 8.40; in [10], 6.10; in series [11], 7.40; in series [3], 8.40; in series [4] it was 8.30; in [5], 8.80. Further, the negative logarithm of the EC50 (pEC50) in series [7] is 9.22; in [8], 8.20; in series [9] it was 7.51. Besides, the CC50 in series [6] turned out to be 30 µM.
Consider `C/C(C#N)=C\c1cc(C)c(Nc2ccnc(Nc3ccc(C#N)cc3)n2)c(C)c1`, for which, in series [1], the Selectivity index came to 25000. In addition, the pEC50 in series [2] is 8.40; in series [10], 8.10; in series [11], 8.70; in series [3] it was 8.60; in series [4], 8.80; in [5], 9.22. The negative-log EC50 (pEC50) in series [7] is 9.10; in series [8], 9.22; in series [9], 8.50. In addition, the CC50 in [6] is 20 µM.
For the compound `Cc1cc(/C(Cl)=C/C#N)cc(C)c1Nc1ccnc(Nc2ccc(C#N)cc2)n1`, in [1], the Selectivity index was found to be 7500. The negative-log EC50 (pEC50) in series [2] was 8.10; in series [10] it was 7.50; in series [11], 8.20; in [3], 7.50; in series [4], 8.20; in series [5] it was 8.70. For the same compound, the negative logarithm of the EC50 (pEC50) was 8.40 in [7], 8.60 in [8] and 8.10 in series [9]. Further, in series [6], the midpoint of cytotoxicity, the CC50, lay at 30 µM.
Turning to `C/C(C#N)=C/c1cc(C)c(Nc2ccnc(Nc3ccc(C#N)cc3)n2)c(C)c1`, the Selectivity index in series [1] turned out to be 3750. In addition, the pEC50 is 8.30 in series [2]; under 5.00 in series [10]; 7.70 in series [11]; 8.30 in series [3]; 8.40 in series [4]; 9.00 in series [5]. In addition, the pEC50 in [7] was 9.10; in series [8], 7.50; in [9], 7.50. In series [6], this compound returned a CC50 of 3 µM.
Consider `Cc1cc(/C=C/CC#N)cc(C)c1Nc1ccnc(Nc2ccc(C#N)cc2)n1`, for which the Selectivity index in [1] came out at 10000. The pEC50 is 7.30 in series [2]; 6.60 in [10]; 9.00 in series [11]; 7.40 in [3]; 7.50 in [4]; 8.60 in [5]. For the same compound, the pEC50 in [7] was 9.00; in series [8], 7.40; in [9], 7.70. Also, half-maximal cytotoxicity in series [6] (CC50) was put at 10 µM.
As for `Cc1cc(CC(C)C#N)cc(C)c1Nc1ccnc(Nc2ccc(C#N)cc2)n1` (stereo not drawn), in series [1], the Selectivity index turned out to be 1578. Further, the pEC50 in series [2] was 8.50; in series [10], 7.90; in [11] it was 8.30; in series [3] it was 8.20; in series [4], 8.70; in series [5], 9.20. Moreover, the pEC50 in series [7] was 9.20; in [8] it was 9.00; in series [9], 7.30. Also, the midpoint of cytotoxicity in series [6], the CC50, lay at 1 µM.
On to `Cc1cc(-c2ccc(C#N)o2)cc(C)c1Nc1ccnc(Nc2ccc(C#N)cc2)n1`, for which the Selectivity index in series [1] is 3162. Also, the negative logarithm of the EC50 (pEC50) was 7.50 in series [2]; 6.30 in series [10]; 7.50 in series [3]; 7.40 in series [4]; 8.10 in series [5]; 8.40 in series [7]. Moreover, the pEC50 in series [8] and in series [9] was 7.50 throughout. Moreover, in [6], it took 10 µM to reach half-maximal cytotoxicity (CC50).
On to `Cc1cc(COCCC#N)cc(C)c1Nc1ccnc(Nc2ccc(C#N)cc2)n1`, for which, in series [1], the Selectivity index was determined as 15873. Besides, the pEC50 is 6.90 in [2]; 8.00 in series [3]; 7.50 in series [4]; 8.50 in [5]; 9.20 in series [7]; 7.60 in [8]. The negative-log EC50 (pEC50) in series [9] is 7.40. In [6], the cytotoxic concentration (CC50) worked out at 10 µM.
For `Cc1cc(CC#N)cc(C)c1Nc1ccnc(Nc2ccc(C#N)cc2)n1`, the Selectivity index in [1] was determined as 12589. The pEC50 was 6.90 in series [2]; 8.00 in series [3]; 7.60 in series [4]; 8.10 in series [5]; 9.10 in [7]; 7.40 in [8]. In addition, the pEC50 in [9] was 7.60. Moreover, the CC50 in series [6] was determined as 10 µM.
Consider `Cc1cc(CCC#N)cc(C)c1Nc1ccnc(Nc2ccc(C#N)cc2)n1`, for which, in [1], the Selectivity index is on record as 4782. For the same compound, the negative logarithm of the EC50 (pEC50) was 8.40 in series [2]; 7.50 in series [10]; 8.60 in series [11]; 8.40 in series [3]; 7.90 in [4]; 9.40 in series [5]. In addition, the negative logarithm of the EC50 (pEC50) is 9.20 in series [7], 8.10 in [8] and 7.70 in [9]. For the same compound, in series [6], the CC50 was determined as 3 µM.
Turning to `C/C(=C\C#N)c1cc(C)c(Nc2ccnc(Nc3ccc(C#N)cc3)n2)c(C)c1`, the Selectivity index in [1] was determined as 30000. For the same compound, the negative logarithm of the EC50 (pEC50) in series [2] was 8.30; in series [10], 8.60; in [11], 8.60; in series [3], 8.30; in [4], 8.60; in series [5] it was 9.00. The negative-log EC50 (pEC50) in series [7] is 9.00; in [8] it was 9.10; in series [9] it was 8.40. In addition, in series [6], the 50% cytotoxic concentration (CC50) stood at 30 µM.
Take `Cc1cc(C#N)cc(C)c1Nc1ccnc(Nc2ccc(C#N)cc2)n1`: in series [1], the Selectivity index is 12500. Besides, the pEC50 in series [2] was 7.90; in [10] it was 6.00; in series [11], 7.51; in series [3] it was 7.00; in series [4], 8.20; in [5], 8.70. Also, the values for the pEC50 in series [7], in series [8] and in [9] were 9.40, 7.51 and 8.10, respectively. In series [6], this compound displayed a CC50 of 5 µM.
As to `CC(C)Nc1cccnc1N1CCN(C(=O)c2cc3cc(NS(C)(=O)=O)ccc3[nH]2)CC1` [DELAVIRDINE], the Selectivity index in series [1] is recorded as over 300. The negative-log EC50 (pEC50) in series [12] is 4.70; in series [4], 5.70; in [5], 5.60; in series [7], 7.20; in series [8], 5.60; in [9] it was 5.90. Besides, the CC50 in [6] is over 20 µM.
Take `O=C1Nc2ccc(Cl)cc2[C@@](C#CC2CC2)(C(F)(F)F)O1` [EFAVIRENZ]: the pEC50 in series [10] is under 5.00; in [11], 7.40; in series [3], 6.80; in [4], 8.70; in series [5] it was 7.40; in series [8] it was 7.40. Besides, the pEC50 in series [9] was 6.80. Moreover, half-maximal cytotoxicity in series [6] (CC50) was put at 10 µM.
Regarding `Cc1ccnc2c1NC(=O)c1cccnc1N2C1CC1` [NEVIRAPINE], the Selectivity index in [1] is given as over 500. The negative logarithm of the EC50 (pEC50) in series [11] is under 5.00; in [4], 5.00; in series [5] it was 5.20; in [7] it was 7.40; in series [8], 6.50; in series [9] it was under 5.00. The compound further returned a CC50 in series [6] of 20 µM.
As for `Cc1cc(/C=C/C#N)cc(C)c1Nc1ccnc(Nc2ccc(C#N)cc2)n1` [RILPIVIRINE], the pEC50 was 9.00 in series [2]; 8.10 in series [10]; 9.00 in series [11]; 8.70 in series [3]; 8.90 in series [4]; 9.52 in series [5]. In addition, the negative-log EC50 (pEC50) in [8] is 9.40; in [9] it was 8.70. Moreover, the midpoint of cytotoxicity in [6], the CC50, lay at 30 µM.
